Data on 15 compounds can be found in publication PMC2989669 (Bioorganic & medicinal chemistry letters, 2010).

The target of one test is T1, MIF-CD74 binding (Homo sapiens, UniProt P14174).
T1 sequence (P14174 2-115 limits assumed): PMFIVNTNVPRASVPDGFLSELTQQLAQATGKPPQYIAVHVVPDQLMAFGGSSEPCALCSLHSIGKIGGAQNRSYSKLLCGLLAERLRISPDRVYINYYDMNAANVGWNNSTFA
The experiment in a line: MIF-CD74 binding assay. The settings on record: for IC50 or max % inhib CD74 (result in words): MIF-CD74 binding assay.

In the next test the target is T2, human MIF (Homo sapiens, UniProt P14174).
T2 sequence (P14174 2-115 limits assumed): T1 sequence (P14174 2-115 limits assumed)
The experiment in a line: MIF tautomerase assay using 4-hydroxyphenylpyruvate. It is filed as biochemical. The following applies: for IC50 or max % inhib 4-HPP (result in words): tautomerase assay. The gist of the method: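 Recombinant human MIF; tautomerase activity measured with 4-hydroxyphenylpyruvate (4-HPP) as substrate. Test compounds were run from 1 nM to 1 mM. IC50 was reported. Where inhibition plateaued below 50%, the maximum percent inhibition was reported instead.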

The test system of test [1] is MIF-dependent ERK1/2 phosphorylation. Put plainly: MIF-dependent ERK1/2 phosphorylation in human fibroblasts. It is filed as cell-based. The settings on record: human primary fibroblasts, MIF […] trimer, compound 8 nM, 30 min.
The next test relates to MIF tautomerase. The following applies: cited from earlier work.

Where only a bound is given, the exact number is not on record here.

Broadly, the IC50 is the midpoint of a concentration-inhibition curve. Turning to `Oc1ccc(-c2cn(Cc3ccccc3)nn2)cc1` [3a], on MIF-CD74 binding, the IC50 was > 1000 µM.

Turning to `Cc1ccccc1Cn1cc(-c2ccc(O)cc2)nn1` [3b], the IC50 at MIF-CD74 binding was > 1000 µM.

For the compound `Cc1cccc(Cn2cc(-c3ccc(O)cc3)nn2)c1` [3c], the IC50 at MIF-CD74 binding was > 1000 µM.

With `COc1ccccc1Cn1cc(-c2ccc(O)cc2)nn1` [3d], on human MIF, the “IC50 or max % inhib 4-HPP (result in words)” value (shortened to “IC50 or max % inhib 4-HPP”) is “Agon”. At MIF-CD74 binding, the “IC50 or max % inhib CD74 (result in words)” value (shortened to “IC50 or max % inhib CD74”) is on record as “Agon”. In test [1], the “effect on MIF-dependent ERK1/2 phosphorylation” value (from here on “effect”) was “enhances ERK1/2 phosphorylation”.

Turning to `COc1ccc(Cn2cc(-c3ccc(O)cc3)nn2)cc1` [3f], the IC50 at MIF-CD74 binding was > 1000 µM.

Take `COc1cccc(Cn2cc(-c3ccc(O)cc3)nn2)c1OC` [3g]: the IC50 at human MIF and on MIF-CD74 binding was ~1 µM in each case. Moreover, in test [1], the “effect” value was “strongly inhibits”.

As to `COC(=O)c1cccc(Cn2cc(-c3ccc(O)cc3)nn2)c1` [3h], the IC50 against human MIF and on MIF-CD74 binding was ~1 µM each time.

Take `O=C(O)c1cccc(Cn2cc(-c3ccc(O)cc3)nn2)c1` [3i]: the IC50 on MIF-CD74 binding is > 1000 µM.

Regarding `Oc1ccc(-n2cc(Cc3cccc(O)c3)nn2)cc1` [4d], the IC50 at human MIF and at MIF-CD74 binding was > 1000 µM in each case.

Regarding `COc1cccc(Cc2cn(-c3ccc(O)cc3)nn2)c1OC` [4i], the IC50 at MIF-CD74 binding is > 1000 µM.

For the compound `Oc1ccc(-n2cc(-c3cccnc3)nn2)cc1` [5a], on human MIF, the “IC50 or max % inhib 4-HPP” value is reported as “Agon”. Besides, the “IC50 or max % inhib CD74” value at MIF-CD74 binding is listed as “Agon”. The “effect” value in test [1] is listed as “enhances ERK1/2 phosphorylation”.

Regarding `Oc1ccc(-n2cc(-c3cccc4ccccc34)nn2)cc1` [5b], the IC50 at MIF-CD74 binding is > 1000 µM.

As to `Oc1ccc(-n2cc(-c3cncc4ccccc34)nn2)cc1` [5c], the “IC50 or max % inhib 4-HPP” value at human MIF is on record as “Agon”. Besides, on MIF-CD74 binding, the “IC50 or max % inhib CD74” value was “Agon”. Besides, the “effect” value in test [1] is listed as “enhances ERK1/2 phosphorylation”.

For `CCOC(=O)c1cc2ccc(O)cc2oc1=O` [compound 1], the “tautomerase inhibition (reported potency)” value with MIF tautomerase was 7 µM.

In the case of `COC(=O)CC1CC(c2ccc(O)cc2)=NO1` (stereo not shown) [compound 2], the “tautomerase inhibition (reported potency)” value in the test with MIF tautomerase was 7 µM.
